Laboratory results published in the RNAGym collection of RNA variant scans (doi:10.1038/s41586-018-0170-7).

B1: tRNA (parent)
chain: GUUCCGUUGGCGUAAUGGUAACGCGUCUCCCUCCUAAGGAGAAGACUGCGGGUUCGAGUCCCGUACGGAACG

Variants of: B1
Assay: yeast fitness, log relative to wild type (ln ratio); higher = fitter; tRNA-Arg(CCU), competitive growth, 37 C, 1 M NaCl
Method in brief: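 In BY4742 missing the chromosomal gene, a combinatorial tRNA-Arg(CCU) variant library was maintained on a HIS3 centromeric plasmid. Selection ran ~6.5 generations (~26.5 h) in SC-HIS 1M NaCl at 37 °C, following 4 generations in SC-HIS at 30 °C, with three outputs per input and variant counts by 125 bp paired-end Illumina sequencing. Fitness is the natural log of a genotype's generations relative to the wild type's, with generations taken as inverse-variance-weighted, OD-scaled log2 output/input frequency.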

Row | Variant | yeast fitness (ln)
1 | ACUCCGUUGGCGUAAUGGUAACGCGUCUCCCUCCUAAGGAGAAGACUGCGGGUUCGAGUCCCGUACGGGUCG [G1A U2C A69G A70U] | -0.00637
2 | ACUCCGUUGGCGUAAUGGUAACGCGUCUCCCUCCUAAGGAGAAGACUGCGGGUUCGAGUCCCGUACGGGGCG [G1A U2C A69G A70G] | -0.0537
3 | ACUCCGUUGGCGUAAUGGUAACGCGUUUCCCUCCUAAGGAGACGAUUGCGGGUUCGAGUCCCGUACGGAACG [G1A U2C C27U A43C C46U] | -0.0167
4 | ACUCCGUUGGCGUAAUGGUAACGCGUUUCCCUCCUAAGGAGACGAUUGCGGGUUCGAGUCCCGUAUGGAUUG [G1A U2C C27U A43C C46U C66U A70U C71U] | -0.297
5 | ACUCCGUUGGCGUAAUGGUAACGCGUUUCCCUCCUAAGGAGACGAUUGCGGGUUCGAGUCCCGUACGGGGUG [G1A U2C C27U A43C C46U A69G A70G C71U] | -0.0168
6 | ACUCCGUUGGCGUAAUGGUAACGCGUUUCCCUCCUAAGGAGACGACUGCGGGUUCGAGUCCCGUACGGAGUG [G1A U2C C27U A43C A70G C71U] | -0.0249
7 | ACUCCGUUGGCGUAAUGGUAACGCGUUUCCCUCCUAAGGAGACGAUUGCGGGUUCGAGUCCCGUACGGAGUG [G1A U2C C27U A43C C46U A70G C71U] | -0.012
8 | ACUCCGUUGGCGUAAUGGUAACGCGUCUCCCUCCUAAGGAGACGAUUGCGGGUUCGAGUCCCGUACGGAAUG [G1A U2C A43C C46U C71U] | -0.0678
9 | ACUCCGUUGGCGUAAUGGUAACGCGUCUCCCUCCUAAGGAGACGACUGCGGGUUCGAGUCCCGUAUGGGGUG [G1A U2C A43C C66U A69G A70G C71U] | -0.287
10 | ACUCCGUUGGCGUAAUGGUAACGCGUCUCCCUCCUAAGGAGACGAUUGCGGGUUCGAGUCCCGUACGGAGCG [G1A U2C A43C C46U A70G] | -0.00269
11 | ACUCCGUUGGCGUAAUGGUAACGCGUCUCCCUCCUAAGGAGACGAUUGCGGGUUCGAGUCCCGUACGGAUCG [G1A U2C A43C C46U A70U] | -0.0817
12 | ACUCCGUUGGCGUAAUGGUAACGCGUUUCCCUCCUAAGGAGACGACUGCGGGUUCGAGUCCCGUACGGAACG [G1A U2C C27U A43C] | -0.0395
13 | ACUCCGUUGGCGUAAUGGUAACGCGUCUCCCUCCUAAGGAGAAGACUGCGGGUUCGAGUCCCGUACGGGGUG [G1A U2C A69G A70G C71U] | -0.0058
14 | ACUCCGUUGGCGUAAUGGUAACGCGUUUCCCUCCUAAGGAGACGAUUGCGGGUUCGAGUCCCGUAAGGAUUG [G1A U2C C27U A43C C46U C66A A70U C71U] | -0.27
15 | ACUCCGUUGGCGUAAUGGUAACGCGUCUCCCUCCUAAGGAGACGAUUGCGGGUUCGAGUCCCGUAAGGAUUG [G1A U2C A43C C46U C66A A70U C71U] | -0.134
16 | ACUCCGUUGGCGUAAUGGUAACGCGUUUCCCUCCUAAGGAGACGACUGCGGGUUCGAGUCCCGUACGGGUUG [G1A U2C C27U A43C A69G A70U C71U] | -0.345
17 | ACUCCGUUGGCGUAAUGGUAACGCGUCUCCCUCCUAAGGAGACGACUGCGGGUUCGAGUCCCGUACGGAAUG [G1A U2C A43C C71U] | -0.185
18 | ACUCCGUUGGCGUAAUGGUAACGCGUCUCCCUCCUAAGGAGACGACUGCGGGUUCGAGUCCCGUAUGGGUUG [G1A U2C A43C C66U A69G A70U C71U] | -0.279
19 | ACUCCGUUGGCGUAAUGGUAACGCGUUUCCCUCCUAAGGAGACGAUUGCGGGUUCGAGUCCCGUAUGGGGUG [G1A U2C C27U A43C C46U C66U A69G A70G C71U] | -0.2

Row | Variant | yeast fitness (ln)
20 | ACUCCGUUGGCGUAAUGGUAACGCGUCUCCCUCCUAAGGAGAAGACUGCGGGUUCGAGUCCCGUACGGAGUG [G1A U2C A70G C71U] | -0.0141
21 | ACUCCGUUGGCGUAAUGGUAACGCGUUUCCCUCCUAAGGAGACGACUGCGGGUUCGAGUCCCGUACGGGAUG [G1A U2C C27U A43C A69G C71U] | -0.173
22 | ACUCCGUUGGCGUAAUGGUAACGCGUCUCCCUCCUAAGGAGACGAUUGCGGGUUCGAGUCCCGUAUGGAGCG [G1A U2C A43C C46U C66U A70G] | -0.0459
23 | ACUCCGUUGGCGUAAUGGUAACGCGUCUCCCUCCUAAGGAGACGAUUGCGGGUUCGAGUCCCGUAUGGAUCG [G1A U2C A43C C46U C66U A70U] | -0.132
24 | ACUCCGUUGGCGUAAUGGUAACGCGUCUCCCUCCUAAGGAGACGACUGCGGGUUCGAGUCCCGUAAGGGGUG [G1A U2C A43C C66A A69G A70G C71U] | -0.238
25 | ACUCCGUUGGCGUAAUGGUAACGCGUCUCCCUCCUAAGGAGACGACUGCGGGUUCGAGUCCCGUAUGGAGCG [G1A U2C A43C C66U A70G] | -0.161
26 | ACUCCGUUGGCGUAAUGGUAACGCGUCUCCCUCCUAAGGAGACGACUGCGGGUUCGAGUCCCGUAUGGAUCG [G1A U2C A43C C66U A70U] | -0.169
27 | ACUCCGUUGGCGUAAUGGUAACGCGUCUCCCUCCUAAGGAGAAGACUGCGGGUUCGAGUCCCGUACGGAUCG [G1A U2C A70U] | -0.096
28 | ACUCCGUUGGCGUAAUGGUAACGCGUCUCCCUCCUAAGGAGAAGACUGCGGGUUCGAGUCCCGUACGGAGCG [G1A U2C A70G] | -0.0111
29 | ACUCCGUUGGCGUAAUGGUAACGCGUUUCCCUCCUAAGGAGACGAUUGCGGGUUCGAGUCCCGUAUGGAGUG [G1A U2C C27U A43C C46U C66U A70G C71U] | -0.4
30 | ACUCCGUUGGCGUAAUGGUAACGCGUCUCCCUCCUAAGGAGACGACUGCGGGUUCGAGUCCCGUAAGGAUUG [G1A U2C A43C C66A A70U C71U] | -0.285
31 | ACUCCGUUGGCGUAAUGGUAACGCGUCUCCCUCCUAAGGAGAAGACUGCGGGUUCGAGUCCCGUACGGGAUG [G1A U2C A69G C71U] | -0.17
32 | ACUCCGUUGGCGUAAUGGUAACGCGUCUCCCUCCUAAGGAGACGAUUGCGGGUUCGAGUCCCGUAUGGGGCG [G1A U2C A43C C46U C66U A69G A70G] | -0.0919
33 | ACUCCGUUGGCGUAAUGGUAACGCGUCUCCCUCCUAAGGAGACGAUUGCGGGUUCGAGUCCCGUAUGGGUCG [G1A U2C A43C C46U C66U A69G A70U] | -0.195
34 | ACUCCGUUGGCGUAAUGGUAACGCGUUUCCCUCCUAAGGAGACGAUUGCGGGUUCGAGUCCCGUAUGGAACG [G1A U2C C27U A43C C46U C66U] | -0.161
35 | ACUCCGUUGGCGUAAUGGUAACGCGUCUCCCUCCUAAGGAGACGAUUGCGGGUUCGAGUCCCGUACGGAGUG [G1A U2C A43C C46U A70G C71U] | -0.00628
36 | ACUCCGUUGGCGUAAUGGUAACGCGUUUCCCUCCUAAGGAGACGACUGCGGGUUCGAGUCCCGUACGGGGUG [G1A U2C C27U A43C A69G A70G C71U] | -0.0597
37 | ACUCCGUUGGCGUAAUGGUAACGCGUUUCCCUCCUAAGGAGACGAUUGCGGGUUCGAGUCCCGUAAGGAUCG [G1A U2C C27U A43C C46U C66A A70U] | -0.106
38 | ACUCCGUUGGCGUAAUGGUAACGCGUUUCCCUCCUAAGGAGACGAUUGCGGGUUCGAGUCCCGUAAGGAGCG [G1A U2C C27U A43C C46U C66A A70G] | -0.102
